{"source": "ChEMBL document CHEMBL4819012", "about": "“Discovery of novel 2-aryl-3-sulfonamido-pyridines (HoAns) as microtubule polymerization inhibitors with potent antitumor activities” (Eur J Med Chem, 2021)", "key": {"[1]": {"assay": "Toxicity against Athymic nude mouse xenografted with SW-620 cells assessed as toxicity in liver at 25 mg/kg per two days, po measured after 20 days by H and E staining method", "type": "organism-based", "settings": "in vivo, 480 h, time 20 day", "outline": "(§1)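 At the end of the 20-day oral SW620 xenograft study (25 mg/kg every 2 days, n = 6), heart, liver, spleen, lung and kidney were fixed in 4% paraformaldehyde and embedded in paraffin. 4 μm sections stained with Mayer hematoxylin 5 min and eosin-phloxine 2 min, then examined by light microscopy.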"}, "RKO [2]": {"tested_on": "RKO", "assay": "Induction of apoptosis in human RKO cells assessed as late apoptotic cells at 0.5 uM measured after 24 hrs by PI/Annexin V staining based flow cytometry assay (reference value: 0.81%)", "type": "functional"}, "RKO [3]": {"tested_on": "RKO", "assay": "Induction of cell cycle arrest in human RKO cells assessed as accumulation of cells in G2 phase at 0.5 uM measured after 24 hrs by PI staining based flow cytometry method (reference value: 10.79%)", "type": "functional"}, "RKO [4]": {"tested_on": "RKO", "assay": "Induction of apoptosis in human RKO cells assessed as increase in ROS levels at 0.25 uM measured after 24 hrs by DCFH-DA staining based flow cytometry method relative to control", "type": "functional", "outline": "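Cells at 5×10^5 per well exposed to 0.25 or 0.5 µM for 24 h, then loaded with 5 µM DCFH-DA in serum-free medium 30 min at 37 °C; washed, harvested, read by flow cytometry (ex 488/em 525 nm). ROS given as ratio of treated to control; at least three experiments.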"}, "SW-620 [5]": {"tested_on": "SW-620", "assay": "Induction of cell cycle arrest in human SW-620 cells assessed as accumulation of cells in G2 phase at 0.5 uM measured after 24 hrs by PI staining based flow cytometry method (reference value: 13.83%)", "type": "functional"}, "RKO [6]": {"tested_on": "RKO", "assay": "Induction of cell cycle arrest in human RKO cells assessed as reduction in cdc2 expression at 0.5 to 1 uM measured after 24 hrs by western blot assay", "type": "functional, cell-based", "settings": "dose 0.5-1 µM", "outline": "(§2)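 RKO or SW620 cells (4×10^5–5×10^5 per well) exposed to 0.5 or 1 μM or DMSO for 24 h. Lysed in SDS loading buffer, boiled, run on 8–15% SDS-PAGE and moved to PVDF. Blocked in 5% milk, probed overnight at 4 °C with anti-Cdc2 or anti-cyclin B1 (1:1000), β-actin as reference. HRP secondary and ECL detection. Done at least three times.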"}, "SW-620 [7]": {"tested_on": "SW-620", "assay": "Antiproliferative activity against human SW-620 cells assessed as inhibition of cell proliferation measured after 24 hrs by crystal violet staining based colony-formation assay", "type": "functional", "settings": "dose 0.125-1 µM", "outline": "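RKO or SW620 cells plated at 1000 cells/well overnight, exposed to 0.125–1 µM for 24 h, then grown 10 days in fresh medium. Colonies fixed in methanol 15 min, stained with 0.1% crystal violet 30 min, photographed; colonies of more than 50 cells counted.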"}, "[8]": {"molecular_target": "Tubulin beta (Homo sapiens) (UniProt P68371+Q9H4B7+Q13509+P04350+Q3ZCM7+P07437+Q13885+Q9BVA1+Q9BUF5+A6NNZ2)", "assay": "Inhibition of N,N'-Ethylenebis(iodoacetamide) binding to beta tubulin in human SW-620 cells preincubated for 2 hrs followed by addition of EBI and measured after 2 hrs by western blot assay", "type": "cell-based", "settings": "dose 10-40 µM", "outline": "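SW620 cells (5×10^5 per well) pretreated for 2 h with 10, 20 or 40 μM of test agent or DMSO, then given 100 μM EBI for 2 h. Lysed in SDS loading buffer. β-tubulin and β-tubulin–EBI adduct bands resolved by western blot probed with anti-β-tubulin.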"}, "RKO [9]": {"tested_on": "RKO", "assay": "Induction of cell cycle arrest in human RKO cells assessed as accumulation of cells in S phase at 0.5 uM measured after 24 hrs by PI staining based flow cytometry method (reference value: 49.66%)", "type": "functional"}, "PANC-1 [10]": {"tested_on": "PANC-1", "assay": "Induction of cell cycle arrest in human PANC-1 cells assessed as accumulation of cells in G2 phase at 0.5 uM measured after 24 hrs by PI staining based flow cytometry method (reference value: 3.63%)", "type": "functional"}, "SW-620 [11]": {"tested_on": "SW-620", "assay": "Induction of cell cycle arrest in human SW-620 cells assessed as accumulation of cells in S phase at 0.5 uM measured after 24 hrs by PI staining based flow cytometry method (reference value: 46.12%)", "type": "functional"}, "[12]": {"assay": "Inhibition of tubulin polymerization assessed as morphology changes from fusiform to roud at 1 uM measured 24 hrs by DAPI staining based immunoflourescence assay relative to ABT-751"}, "[13]": {"assay": "Toxicity against Athymic nude mouse xenografted with SW-620 cells assessed as toxicity in spleen at 25 mg/kg per two days, po measured after 20 days by H and E staining method", "type": "organism-based", "settings": "in vivo, 480 h, time 20 day", "outline": "as §1"}, "SW-620 [14]": {"tested_on": "SW-620", "assay": "Induction of apoptosis in human SW-620 cells assessed as necrotic cells at 0.5 uM measured after 24 hrs by PI/Annexin V staining based flow cytometry assay (reference value: 0.03%)", "type": "functional"}, "RKO [15]": {"tested_on": "RKO", "assay": "Induction of cell cycle arrest in human RKO cells assessed as accumulation of cells in G1 phase at 0.5 uM measured after 24 hrs by PI staining based flow cytometry method (reference value: 39.54%)", "type": "functional"}, "SW-620 [16]": {"tested_on": "SW-620", "assay": "Induction of cell cycle arrest in human SW-620 cells assessed as reduction in cdc2 expression at 0.5 to 1 uM measured after 24 hrs by western blot assay", "type": "functional, cell-based", "settings": "dose 0.5-1 µM", "outline": "as §2"}, "SW-620 [17]": {"tested_on": "SW-620", "assay": "Induction of cell cycle arrest in human SW-620 cells assessed as accumulation of cells in G1 phase at 0.5 uM measured after 24 hrs by PI staining based flow cytometry method (reference value: 40.06%)", "type": "functional"}, "PANC-1 [18]": {"tested_on": "PANC-1", "assay": "Induction of cell cycle arrest in human PANC-1 cells assessed as accumulation of cells in S phase at 0.5 uM measured after 24 hrs by PI staining based flow cytometry method (reference value: 65%)", "type": "functional"}, "[19]": {"assay": "Toxicity against Athymic nude mouse xenografted with SW-620 cells assessed as toxicity in lung at 25 mg/kg per two days, po measured after 20 days by H and E staining method", "type": "organism-based", "settings": "in vivo, 480 h, time 20 day", "outline": "as §1"}, "PANC-1 [20]": {"tested_on": "PANC-1", "assay": "Induction of cell cycle arrest in human PANC-1 cells assessed as accumulation of cells in G1 phase at 0.5 uM measured after 24 hrs by PI staining based flow cytometry method (reference value: 31.35%)", "type": "functional"}, "[21]": {"assay": "Toxicity against Athymic nude mouse xenografted with SW-620 cells assessed as toxicity in kidney at 25 mg/kg per two days, po measured after 20 days by H and E staining method", "type": "organism-based", "settings": "in vivo, 480 h, time 20 day", "outline": "as §1"}, "RKO [22]": {"tested_on": "RKO", "assay": "Induction of apoptosis in human RKO cells assessed as viable cells at 0.5 uM measured after 24 hrs by PI/Annexin V staining based flow cytometry assay (reference value: 96.6%)", "type": "functional", "settings": "read-out: Activity"}, "A549": {"tested_on": "A549", "assay": "Antiproliferative activity against human A549 cells assessed as cell viability measured after 72 hrs by MTS method", "type": "functional, cell-based", "settings": "A549, 72 h", "outline": "(§3)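 Log-phase cells plated at 5×10^3–6×10^3 per well for 24 h, then given graded compound concentrations in fresh medium for 72 h, five replicate wells. Medium replaced with medium containing 10% MTS, 30 min or more at 37 °C in dark; OD 490 nm read. IC50 by nonlinear regression; mean ± SD of at least three experiments.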"}, "PLC-PRF-5": {"tested_on": "PLC-PRF-5", "assay": "Antiproliferative activity against human PLC-PRF-5 cells assessed as cell viability measured after 72 hrs by MTS method", "type": "functional, cell-based", "settings": "PLC-PRF-5, 72 h", "outline": "as §3"}}, "note": "Active and inactive are the calls of the source. The calls are words filed in the database; no cut-off is given here.", "data": [{"smiles": "COc1ccc(S(=O)(=O)Nc2cccnc2-c2ccc(C#N)c(F)c2)cc1", "values": [{"measurement": "Activity", "setting": "[1]", "value": "Non-Toxic"}, {"measurement": "Activity", "setting": "RKO [2]", "value": 1.04, "unit": "%"}, {"measurement": "Activity", "setting": "RKO [3]", "value": 16.65, "unit": "%"}, {"measurement": "fold change (FC)", "setting": "RKO [4]", "value": 1.5}, {"measurement": "Activity", "setting": "SW-620 [5]", "value": 14.44, "unit": "%"}, {"measurement": "Activity", "setting": "RKO [6]", "value": "Active"}, {"measurement": "Activity", "setting": "SW-620 [7]", "value": "Dose-Dependent Effect"}, {"measurement": "inhibition", "setting": "[8]", "value": "Dose-Dependent Effect"}, {"measurement": "Activity", "setting": "RKO [9]", "value": 46.37, "unit": "%"}, {"measurement": "Activity", "setting": "PANC-1 [10]", "value": 15.67, "unit": "%"}, {"measurement": "Activity", "setting": "SW-620 [11]", "value": 42.53, "unit": "%"}, {"measurement": "inhibition", "setting": "[12]", "value": "Active"}, {"measurement": "Activity", "setting": "[13]", "value": "Non-Toxic"}, {"measurement": "Activity", "setting": "SW-620 [14]", "value": 0.06, "unit": "%"}, {"measurement": "Activity", "setting": "RKO [15]", "value": 36.95, "unit": "%"}, {"measurement": "Activity", "setting": "SW-620 [16]", "value": "Active"}, {"measurement": "Activity", "setting": "SW-620 [17]", "value": 38.03, "unit": "%"}, {"measurement": "Activity", "setting": "PANC-1 [18]", "value": 50.11, "unit": "%"}, {"measurement": "Activity", "setting": "[19]", "value": "Non-Toxic"}, {"measurement": "Activity", "setting": "PANC-1 [20]", "value": 34.22, "unit": "%"}, {"measurement": "Activity", "setting": "[21]", "value": "Non-Toxic"}, {"measurement": "viability at 0.5 µM", "setting": "RKO [22]", "value": 74.5, "unit": "%"}]}, {"smiles": "COc1ccc(S(=O)(=O)Nc2cccnc2Nc2ccc(O)cc2)cc1", "note": "[ABT-751]", "values": [{"measurement": "IC50", "setting": "A549", "value": 1380, "unit": "nM"}, {"measurement": "IC50", "setting": "PLC-PRF-5", "value": 792, "unit": "nM"}]}]}
